Screening data deposited in PubChem by Sanford-Burnham Center for Chemical Genomics.
SENP1 FRET inh = human SENP1 catalytic domain inhibitors, primary screen, biochemical, FRET, uHTS; recombinant SENP1 catalytic domain, CyPet-SUMO1-YPet FRET cleavage; inhibition, % at 10 µM; 360,000 tested, 0.21% active; AID 624204, 2012;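 active = inhibition at least 30% at 10 µM, raw YFP signal under a set limit, fluorescence ratio 0.5 to 1.5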;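 also: 0% = enzyme with DMSO and 100% = no enzyme wells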
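Controls: no-enzyme wells low, DMSO-plus-enzyme wells high control. Test system: human recombinant His6-tagged SENP1 catalytic domain enzyme. Reagent: SFCypet-SUMO1-SFYpet FRET protein substrate, 25 nM final. Doses: one dose per compound, 10 µM, 0.5% DMSO. Detection: FRET, CFP and YFP emission. Timing: 50 min reaction at room temperature.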
EBI2 block = EBI2 receptor antagonists, beta-arrestin recruitment, primary screen, cell-based, luminescence, 7a,25-OHC stimulation, uHTS; G-protein coupled receptor 183 (Homo sapiens), P32249; 7a,25-OHC stimulated; inhibition, % at 5 µM; 360,000 tested, 0.81% active; AID 651636, 2012; in the data active = inhibition above about 38%;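 also: enzyme fragment complementation signal reports receptor beta-arrestin coupling in cells; 0% = agonist plus DMSO wells and 100% = wells without agonist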
Target sequence (P32249 whole entry, looked up, the tested form may be a part): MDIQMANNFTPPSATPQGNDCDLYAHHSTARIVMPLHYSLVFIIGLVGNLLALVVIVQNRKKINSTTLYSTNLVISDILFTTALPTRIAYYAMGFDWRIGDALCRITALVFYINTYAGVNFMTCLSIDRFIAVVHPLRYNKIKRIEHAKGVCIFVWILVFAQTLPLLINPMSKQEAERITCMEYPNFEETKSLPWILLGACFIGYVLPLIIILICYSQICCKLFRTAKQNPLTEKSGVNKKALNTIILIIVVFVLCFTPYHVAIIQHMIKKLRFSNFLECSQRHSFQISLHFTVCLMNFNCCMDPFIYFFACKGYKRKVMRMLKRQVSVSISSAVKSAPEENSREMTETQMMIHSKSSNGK
MPTP block = mitochondrial permeability transition pore inhibitors, primary screen, biochemical, isolated mouse mitochondria, absorbance; 360,000 tested, 1.4% active; Ca2+ swelling absorbance, 30 min; AID 602449, 2012; inhibition, % at 10 µM;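 active = inhibition of 50% or more, scaled per plate between neutral and stimulator controls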;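 also: 0% = DMSO wells given calcium and 100% = 1 mM EGTA wells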
GRIN3A LBD mod = binders of NR3A ligand-binding domain, primary screen, biophysical, differential scanning fluorimetry, uHTS. Tm shift relative to glycine control, % at 25 µM. Glutamate receptor ionotropic, NMDA 3A (GRIN3A) ligand-binding domain. 340,000 tested, 2.5% active. NR3A LBD differential scanning fluorimetry, Tm shift; 0% = protein alone, 100% = glycine-bound protein;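 active = melting temperature shift of at least 10% of the positive control shift, at one fixed dose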
EBI2 antag conf = EBI2 antagonist hit retest, beta-arrestin, confirmation, cell-based, single concentration, luminescence, 7a,25-OHC stimulation; inhibition, % at 5 µM; AID 651997, 2013; 7a,25-OHC antagonism; 2,400 tested, 29% active; shares compounds with EBI2 block;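 active = inhibition of at least 50%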
EBI2 agonist = EBI2 agonist activity of antagonist hits, confirmation, counter-screen for EBI2 antagonist project, cell-based, single concentration, agonist mode, luminescence; shares compounds with EBI2 block; EBI2-expressing cells, 60 min; 0% vehicle, 100% 7α,25-dihydroxycholesterol control; activation, % at 5 µM; 2,400 tested, under 10 active;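 active = activation of at least 50%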
bGal cs = E. coli beta-galactosidase enzyme inhibition, confirmation, counter-screen for EBI2 antagonist project, biochemical, luminescence, single concentration; shares compounds with EBI2 block; purified beta-galactosidase, luminescent Galacton Star, 15 min; inhibition, % at 5 µM; 2,400 tested, 1% active; AID 652176, 2013;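 active = replicate-average signal at least 3 plate SD below neutral wells, shown as high inhibition, flagging enzyme-inhibiting false positives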;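 also: 0% = DMSO wells with enzyme and 100% = wells lacking enzyme; higher means stronger loss of beta-gal luminescence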
* hit, by the source's call; . = not tested or not shown. Sampled rows, rich in hits. Any-hit rate of the full collection: about 4.4%.

SMILES	SENP1 FRET inh	EBI2 block	MPTP block	GRIN3A LBD mod	EBI2 antag conf	EBI2 agonist	bGal cs
O=C(CNC(=O)OCc1ccccc1)NCC(=O)N1CCCC1C(=O)OCc1ccccc1 (centres undefined)	2	-18	-7	1	.	.	.
O=C(COc1ccc(Br)cc1)N/N=C1/SCC(=O)N1Cc1ccccc1	3	49*	0	9	12	1	5
Cc1ccc(S(=O)(=O)N2CCCN(C(=O)c3ccc(-n4nccc4C)cc3)CC2)cc1	4	47*	2	-1	18	4	0
COc1ccc([C@H]2CC(=O)C=C(c3cc(Cl)cc(Cl)c3)C2)cc1	1	46*	0	-1	19	-2	-17
Clc1ccc(Cl)c(-c2nn3c(COc4ccccc4)nnc3s2)c1	-1	53*	-2	1	25	1	10
COc1ccc(/C=N/NC(=O)c2ccc3nc[nH]c3c2)c(OC)c1	1	0	0	-10	.	.	.
CC(C)(C)Nc1ncnc2sc(-c3ccccc3)cc12	-12	73*	17	3	40	5	9
COc1ccc(C)cc1NC(=O)c1ccc(NS(=O)(=O)c2cccc3cccnc23)cc1	1	4	2	-2	.	.	.
OCCSc1nc(-c2ccccc2)nc2ccc(F)cc12	-20	-7	4	-8	.	.	.
Cc1cc(C)c(C#N)c(SCc2[nH]nc3c2C(c2ccc(F)cc2)C(C#N)=C(N)O3)n1 (centres undefined)	-35	84*	9	-2	57*	1	8
Cn1nc(C(=O)Nc2ccc(-n3cnnn3)cc2)c2ccccc2c1=O	1	6	0	-4	.	.	.
CCOc1cc(N2CCOCC2)c(OCC)cc1NC(=O)COC(=O)c1cccc2ccccc12	1	55*	10	-7	42	0	-22
O=C1CCN(Cc2ccccc2)C=C1c1ccc(C(F)(F)F)cc1	0	69*	0	3	48	-1	-15
CC1CC(C)CN(S(=O)(=O)N2CCCC(C(=O)NCCc3ccc(Cl)cc3)C2)C1 (centres undefined)	2	57*	-1	-2	52*	-1	-18
CC(=O)c1ccc(N2CCN(C(=O)c3cc(-c4ccncc4)nc4ccc(Cl)cc34)CC2)cc1	2	45*	-1	-2	25	2	8
CC(c1ccccn1)N(CCN(C)C)C(=S)Nc1cccc(F)c1 (centres undefined)	1	-12	-2	2	.	.	.
CCCn1c(=N)n(CC(O)c2ccc(C)cc2)c2ccccc21 (centres undefined)	-3	-7	2	-3	.	.	.
Cc1c(C(N)=O)cc([N+](=O)[O-])cc1[N+](=O)[O-]	1	-3	1	0	.	.	.
CC(C)(C)NC(=O)c1cccc(NC(=O)c2cccc(O)c2)c1	-1	3	0	3	.	.	.
COc1ccc(C(=O)NC(C)Cc2c[nH]c3ccccc23)cc1 (centres undefined)	1	-2	-2	.	.	.	.
Cc1ccc(Nc2cc(C)nc(-c3ccccc3)n2)cc1	-1	5	1	0	.	.	.
CCOC(=O)N1CCN(C(=S)NC(=O)/C=C/c2ccc(C)cc2)CC1	-1	83*	0	1	48	0	7
Cc1cccn2c(=O)c(C=C(C#N)C#N)c(N3CCN(c4cccc(Cl)c4)CC3)nc12	-41	11	0	-1	.	.	.
O=C(N1CCCC1)C12CC3CC(CC(C3)C1)C2	3	-5	0	-1	.	.	.
CC(=O)CSc1nc2ccc(Nc3nc(N4CCOCC4)nc(N4CCOCC4)n3)cc2s1	1	44*	4	-1	22	-1	-14
